High-throughput results as filed in PubChem BioAssay.
BAP1 block = blocks human BAP1 ubiquitin-AMC hydrolysis; Q92560; recombinant BAP1, Ub-AMC hydrolysis fluorescence kinetic; active compounds read low; calls only at 20 µM; 72,000 tested, 0.48% active; AID 436;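 active means activity remaining at or below 50% of control, provided the compound also passes the data quality filters; inactive means the rest, including low values that fail the filters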
M1 ag = M1 muscarinic receptor agonism; B-score at 10 µM; 64,000 tested, 3% active; AID 626; CHO-M1 cells, Fluo-4 calcium fluorescence, agonist mode; active compounds read high;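 active means fluorescence rise, raw or as B-score row- and column-corrected plate score, outside the 99.7% band of its plate's samples, either direction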
HEK293 NFkB inh = lowers PMA/ionomycin-induced NF-kB signal in HEK293 cells | AID 465 | 62,000 tested, 0.21% active | HEK-293 NF-kB luciferase reporter, luminescence | inhibition, % at 3 µM;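 active means inhibition above the mean of all tested compounds plus 3 SD, cut at about 40% in these data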
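System: NF-kB luciferase reporter HEK-293 cells | Replication: Single test | Control set: DMSO vs reference inhibitor | Evaluation: % inhibition | Schedule: 1 h pretreatment, 16 h stimulation, 37 °C | Probe or stimulus: PMA with ionomycin | Compound dosing: One dose, 3 µM | Detection: Luciferase luminescence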
JNK3 blocker = blocks human JNK3 kinase activity | purified JNK3 kinase activity, HTS | inhibition, % at 8 µM | AID 746 | 60,000 tested, 0.61% active; in the data active means inhibition above about 17%
M1 antagonist = antagonists of rat M1 muscarinic receptor | CHO-M1 cells, Fluo-4 calcium, ACh EC80 antagonist mode; active compounds read low | B-score at 10 µM | P08482 | 64,000 tested, 3.4% active;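 active means calcium fluorescence response, raw or row-and-column corrected B-score, differing from the plate sample mean either way at a set confidence level, mostly lower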
Her2 expr inh = inhibitors of human Her2 kinase expression. HER2 level % of control, % at 10 µM. AID 645. 65,000 tested, 0.69% active. SKBR-3 HER2 protein level, AlphaScreen, 18-24 h; active compounds read low;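 active means HER2 level under 5% of the carrier-only control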;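 further: lower value means stronger loss of Her2 protein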
M1 antag confirm = confirmation of rat M1 muscarinic receptor antagonists | CHO-M1 cells, Fluo-4 calcium, ACh EC80 antagonism; active compounds read low | calcium response (max-min fluorescence) at 10 µM | 1,700 tested, 43% active | shares compounds with M1 antagonist;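 active means calcium response below the same-plate mean of wells given acetylcholine alone at its 80%-effect dose, minus 3 SD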
mGluR4 antag = selectivity test for M1 antagonists: human mGluR4 receptor; AID 678; CHO-mGluR4 calcium flux, Fluo-4 fluorescence, glutamate EC80; active compounds read low; 1,700 tested, 0.9% active; shares compounds with M1 antagonist; fluorescence response (max-min) at 10 µM;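 active means fluorescence response below the plate's average for near-maximal glutamate wells, less 3 SD of those wells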;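 further: raw unnormalized fluorescence span taken in the window right after glutamate addition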
Hits are given with their value; i = inactive; nt = no result given. In the library only some 6.6% were active in any assay of this set; here they are far more common.

SMILES	BAP1 block	M1 ag	HEK293 NFkB inh	JNK3 blocker	M1 antagonist	Her2 expr inh	M1 antag confirm	mGluR4 antag
O=C(Nc1cccc(F)c1)c1cccc(S(=O)(=O)N2CCOCC2)c1	i	i	i	i	i	i	nt	nt
CN1CCN(CCC(=O)Nc2ccc(OCc3ccccc3)cc2)CC1	i	i	i	i	-1.73	i	i	i
O=C(O)CCCCCN1C(=O)CSC1=S	i	i	i	i	-6.4	i	i	i
CC1(C)NC(=O)N(CC(O)COc2cc3ccccc3cc2C(=O)N2CCCCC2)C1=O (configuration not stated)	i	i	nt	i	-3	i	i	i
CCOc1ccccc1NC(=O)c1c(NC(=O)C(C)(C)C)sc2c1CCC2	i	nt	nt	nt	nt	nt	nt	nt
Cn1c(-c2ccc(F)cc2)cnc1SCC(=O)N1CCCCC1	i	i	i	i	-2.2	i	i	i
COc1ccc(C2C(C(=O)N3CCN(c4ccccc4)CC3)c3ccccc3C(=O)N2C)cc1OC (configuration not stated)	nt	i	i	nt	-4.4	i	i	i
O=c1c2c3c(sc2nc2n1CCC2)CCC3	i	i	i	nt	i	i	nt	nt
CCOC(=O)C1=C(c2ccccc2)NC(=S)NC1c1cc(Br)c(OC)cc1OC (configuration not stated)	i	nt	nt	nt	nt	nt	nt	nt
CCOc1cc(N2CCOCC2)c(OCC)cc1NC(=O)Cc1cn2ccsc2n1	i	i	i	i	i	i	nt	nt
O=C(CSc1ccc(-c2ccc(F)cc2)nn1)N1CCCCC1	i	i	i	i	i	i	nt	nt
CCOC(=O)c1sc(NC(=O)c2ccc(S(=O)(=O)N3CC4(C)CC3CC(C)(C)C4)cc2)c(C)c1C (configuration not stated)	i	nt	nt	nt	nt	nt	nt	nt
COC(=O)c1ccc(Oc2nc(N3CCCCC3)nc(N3CCOCC3)n2)cc1	i	i	i	i	-2.3	i	i	i
CCCCn1c(C(C)NC(=O)CCC)nc2ccccc21 (configuration not stated)	i	i	i	i	-4.1	i	i	i
c1ccc2c(c1)[nH]c1c(N3CCOCC3)ncnc12	i	i	i	i	i	i	nt	nt
CCOC(=O)CSc1nnc(CNC(=O)c2ccco2)n1C	i	i	i	i	i	i	nt	nt
Cn1c(C(=O)NCCCN2CCN(c3ccccc3F)CC2)cc2c(=O)n(C)c3ccccc3c21	i	i	i	i	i	i	nt	nt
Cc1cc(C(=O)CSc2nnnn2C)c(C)n1-c1ccc2c(c1)OCCO2	i	i	i	i	-2.8	i	435	i
Cc1cc(C)nc(NCCCc2ccccc2)n1	i	nt	i	i	nt	i	nt	nt
CC(=O)Nc1cccc(NC(=O)CSc2nnc(Cc3cccn3C)n2CCc2ccccc2)c1	i	i	i	i	-1.9	i	i	i
COC(=O)c1sc(S(=O)(=O)N2CCCCC2)c(C(=O)OC)c1C	i	i	i	i	-4.5	i	248	i
Clc1ccc2[nH]c3c(NCCN4CCOCC4)ncnc3c2c1	i	i	nt	i	i	i	nt	nt
Cc1ccc(S(=O)(=O)N(Cc2cc3cc4c(cc3[nH]c2=O)OCCO4)CC2CCCO2)cc1 (configuration not stated)	nt	i	i	i	i	i	nt	nt
CCOC(=O)C1CCCN(Cc2cc(Br)ccc2OC)C1 (configuration not stated)	i	nt	i	i	nt	i	nt	nt
C[N+]12CCC(CC1)C(OC(=O)C(O)(c1ccccc1)c1ccccc1)C2 (configuration not stated)	i	i	nt	i	-16	i	16	i
SMILES	BAP1 block	M1 ag	HEK293 NFkB inh	JNK3 blocker	M1 antagonist	Her2 expr inh	M1 antag confirm	mGluR4 antag
Cc1cc(-c2nnc3sc(C4CCCCC4)nn23)n[nH]1	i	i	i	i	-0.135	i	i	i
O=C(Cn1nc(-c2ccc(Cl)cc2)ccc1=O)NCC1CCCO1 (configuration not stated)	i	i	i	i	-0.8	i	i	i
COc1ccccc1S(=O)Cc1ccc(C(=O)NCCc2ccc(Cl)cc2)o1 (configuration not stated)	i	i	i	i	-3.15	i	i	i
CCN(CC)C(=O)c1cccc(-c2ccc(OC)cc2)c1	i	i	i	nt	-2.16	i	i	i
CN(CC(=O)N1CCCc2c1c(=O)oc1ccc(O)cc21)Cc1ccccc1	i	i	i	i	-6.5	i	467	i
Cc1noc(C)c1CSc1nc2ccccc2n1CCc1ccccc1	i	i	i	i	-3.81	i	i	i
O=C(NCCN1CCCCCC1)C1CCN(S(=O)(=O)N2CCOCC2)CC1	i	i	i	i	-5.2	i	i	i
Cc1noc(C)c1CSc1nc2ccccc2[nH]1	i	i	i	i	-1.43	i	435	i
CC(=O)Nc1sc(N)nc1-c1ccccc1	i	i	i	i	i	i	nt	nt
Cn1c(CCN2CCOCC2)nc2cc(NC(=O)COc3ccccc3)ccc21	i	i	i	i	-3.7	i	i	i
CN1CCN(S(=O)(=O)c2ccc(NC(=O)c3cccc(S(=O)(=O)N4CCCC4)c3)cc2)CC1	i	i	i	i	-16.1	i	43	i
CCOc1cc(S(=O)(=O)n2nc(C)cc2C)ccc1F	i	i	i	i	-5.2	i	i	i
Cc1ccc2c(c1C)NC(C(=O)O)C1CC=CC21 (configuration not stated)	nt	i	i	i	i	i	nt	nt
CC(C)N(CCCNC(=O)C1CCN(S(=O)(=O)N2CCOCC2)CC1)Cc1ccccc1	i	i	i	i	-3.8	i	i	i
CN(C)CC(=O)Nc1ccc(S(N)(=O)=O)cc1	nt	nt	nt	nt	nt	i	nt	nt
COc1ccc(C2CC(c3cc(OC)ccc3OC)n3nnnc3N2)cc1 (configuration not stated)	i	i	i	i	-17.1	i	i	i
NC(=O)CSc1nnc(-c2cccnc2)n1CCc1ccccc1	i	i	i	i	i	i	nt	nt
COc1ccc([N+](=O)[O-])cc1NC(=O)c1ccc(S(=O)(=O)N2CC(C)CC(C)C2)cc1 (configuration not stated)	i	nt	nt	nt	nt	nt	nt	nt
COc1cccc2cc(C(=O)N3CCN(C45CC6CC(CC(C6)C4)C5)CC3)c(=O)oc12	i	i	i	i	-1.8	i	412	i
C=CCOC(=O)C1=C(C)NC(=O)NC1c1ccccc1F (configuration not stated)	i	nt	nt	nt	nt	nt	nt	nt
CN(CCC#N)CC(=O)Nc1ccc(NC(=O)CN(C)CCC#N)cc1	i	i	i	i	-14	i	i	i
O=c1[nH]c2cc3c(cc2cc1CN(CC1CCCO1)S(=O)(=O)c1ccc(Cl)cc1)OCCO3 (configuration not stated)	nt	i	i	i	-4.2	i	i	i
O=C(CSc1nnc(Cc2ccccc2)o1)N1CCCc2ccccc21	i	i	i	i	i	i	nt	nt
Cc1cc(C)c2oc(-c3ccc(NC(=O)c4ccc(I)cc4)cc3)nc2c1	i	nt	nt	nt	nt	nt	nt	nt
COc1cccc2cc(C(=O)N3CCC(C)CC3)c(=O)oc12	i	i	i	i	i	i	nt	nt
Cn1nnnc1SCc1csc(Nc2ccccc2)n1	i	i	i	i	i	i	nt	nt
Oc1ccc2nsnc2c1	i	nt	nt	nt	nt	nt	nt	nt
CC(=O)NCCN=C(C)c1sc2ccccc2c1O	i	i	i	i	i	i	nt	nt
CCN(CC)c1ccc(N2C(=O)C3C4CC(C(Br)C4Br)C3C2=O)cc1 (configuration not stated)	i	nt	nt	nt	nt	nt	nt	nt
COC(=O)Nc1nnc(Cc2ccccc2)s1	nt	i	i	i	-17	nt	i	i
